Here are results for six compounds from ChEMBL document CHEMBL1126160, “Synthesis and structure-activity relationships of 7-diazabicycloalkylquinolones, including danofloxacin, a new quinolone antibacterial agent for veterinary medicine” (J Med Chem, 1992).

In brackets after ≈: the same amount, converted by molar mass.

The subject of data set [1] is Actinobacillus pleuropneumoniae. The data set can be described thus: In vitro antibacterial activity against anaerobically grown Actinobacillus pleuropneumoniae ([…]). Type of data set: functional. Put shortly:
(§1)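 Agar dilution MICs. Anaerobic strains were tested on tryptose agar with 5% bovine blood and incubated 48 h at 39 °C in an anaerobe chamber under N2/CO2/H2 (80:10:10).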

In a further data set the test system is Trueperella pyogenes. Put plainly: In vitro antibacterial activity against anaerobically grown Actinomyces pyogenes (14D002). In kind it is functional. Put shortly: as §1
A further data set relates to Phocaeicola vulgatus. Put plainly: In vitro antibacterial activity against anaerobically grown Bacteroides vulgatus (78D029). Type of data set: functional. The method in brief:
as §1

The test system of data set [2] is Bordetella bronchiseptica. The data set can be described thus: In vitro antibacterial activity against aerobically grown Bordetella bronchiseptica (73A009). In kind it is functional. The method in brief: (§2)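 Agar dilution MICs. Aerobic strains were tested on brain heart infusion agar and incubated aerobically at 37 °C for 18–20 h.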
The subject of data set [3] is Escherichia coli. Put plainly: In vivo protective dose was evaluated against Escherichia coli (51A266) in mouse(sc). In kind it is functional. As to conditions: read-out: PD50. Put shortly: (§3)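 Female CF-1 mice (15 g), groups of 10, challenged ip with 0.5 mL bacterial suspension (P. multocida 59A006 or E. coli 51A266 at 3.0 × 10^8 cfu/mL; S. choleraesuis 58B010 at 8.5 × 10^2 cfu/mL). Drug given sc or po at 30 min, 4 h and 24 h after challenge; survival recorded at 96 h; PD50 by probit analysis.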

Data set [4] has as its system Escherichia coli. The data set can be described thus: In vitro antibacterial activity against aerobically grown Escherichia coli (51A538). In kind it is functional. Put shortly: as §2
Data set [5] relates to Escherichia coli. Put plainly: Escherichia coli DNA cleavage endpoint value which is the minimum amount required (in micro g/mL) to induce detectable cleavage of supercoiled pBR322 substrate to linear form (gyrase). Type of data set: functional. As to conditions: read-out: MIC. The method in brief:
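DNA gyrase A and B subunits were purified from E. coli overproducers. About 2 units of holoenzyme were incubated with pBR322 in Tris-HCl pH 7.5 containing MgCl2, spermidine, DTT, 0.2 mM ATP, BSA and tRNA. Drug was added as 2-fold serial dilutions, and reactions ran for 60 min at 25 °C. Reactions were stopped with SDS and proteinase K, then run on agarose and stained with ethidium. The endpoint was the lowest concentration giving detectable linear DNA.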

Data set [6] in a line: In vitro antibacterial activity against Aerobically grown Pasteurella haemolytica (59B018). In kind it is functional. As to conditions: Mannheimia haemolytica. The method in brief:
as §2

Data set [7] deals with Pasteurella multocida. Put plainly: In vitro antibacterial activity against aerobically grown Pasteurella multocida (59A006). Type of data set: functional. Put shortly:
as §2

The subject of another data set is Salmonella enterica. Put plainly: In vitro antibacterial activity against aerobically grown Salmonella choleraesuis (58B015). In kind it is functional.
Another data set concerns Staphylococcus aureus. Put plainly: In vitro antibacterial activity against aerobically grown Staphylococcus aureus (54B004). Type of data set: functional. Put shortly: as §2
Data set [8] in a line: In vitro evaluation for antibacterial activity against anaerobically grown Treponema hyodysenteriae (94A007). Type of data set: functional. Particulars: Brachyspira hyodysenteriae.
Another data set relates to Clostridium perfringens. Put plainly: microbe, parasite or virus in culture. Type of data set: functional.
Data set [9] has as its system Pasteurella multocida. Put plainly: In vivo protective dose was evaluated Pasteurella multocida (59A006) in mouse(sc). Particulars: read-out: PD50. In kind it is functional. The method in brief:
as §3

Data set [10] has as its system Pasteurella multocida. The data set can be described thus: In vivo protective dose was evaluated against Pasteurella multocida (59A006) in mouse(sc). In kind it is functional. Particulars: read-out: PD50. The method in brief:
as §3

Data set [11] is described as follows: Compound was evaluated for aqueous solubility at pH 7.2. Particulars: buffer.

With `Cl.O.O=C(O)c1cn(C2CC2)c2cc(N3CCN4CCC3CC4)c(F)cc2c1=O`, the MIC in data set [1] was found to be 0.05 µg/mL; in the data set with Trueperella pyogenes it was 1.56 µg/mL; against Phocaeicola vulgatus, 0.39 µg/mL; in data set [2], 0.39 µg/mL; in the data set on Escherichia coli [4], 0.02 µg/mL; in data set [6], 0.01 µg/mL. The MIC against Pasteurella multocida [7] is less than 0.002 µg/mL; in the data set on Salmonella enterica, 0.02 µg/mL; in the data set on Staphylococcus aureus, 0.05 µg/mL; in data set [8] it was 0.39 µg/mL; with Clostridium perfringens, 0.05 µg/mL. Further, the ED50 in the data set with Escherichia coli [3] turned out to be 0.09 mg/kg. For the same compound, the minimum concentration inducing gyrase-mediated DNA cleavage in the data set on Escherichia coli [5] was determined as 0.39 µg/mL.
Consider `CCn1cc(C(=O)O)c(=O)c2cc(F)c(N3CC[C@H]4CCC(C3)N4C)cc21`, for which the MIC in [1] was 0.78 µg/mL (≈ 2.09 µM); against Trueperella pyogenes it was more than 3.13 µg/mL; in the data set on Phocaeicola vulgatus, more than 3.13 µg/mL; in data set [2], more than 1.56 µg/mL; in the data set with Escherichia coli [4] it was more than 1.56 µg/mL; in data set [6], 1.56 µg/mL (≈ 4.18 µM). The MIC in the data set on Pasteurella multocida [7] was 0.39 µg/mL (≈ 1.04 µM); with Salmonella enterica it was more than 1.56 µg/mL; against Staphylococcus aureus it was 1.56 µg/mL (≈ 4.18 µM); in data set [8], more than 3.13 µg/mL; against Clostridium perfringens, 1.56 µg/mL (≈ 4.18 µM). Also, in the data set with Escherichia coli [5], the minimum concentration inducing gyrase-mediated DNA cleavage is 1.56 µg/mL. Moreover, the ED50 with Pasteurella multocida [9] was 1.03 mg/kg.
For `CCn1cc(C(=O)O)c(=O)c2cc(F)c(N3CCN4CCCC3C4)cc21` (stereo unspecified), the MIC was 0.05 µg/mL (≈ 0.139 µM) in data set [1]; more than 3.13 µg/mL in the data set with Trueperella pyogenes; 3.13 µg/mL (≈ 8.71 µM) against Phocaeicola vulgatus; more than 1.56 µg/mL in [2]; 0.2 µg/mL (≈ 0.556 µM) against Escherichia coli [4]; 0.1 µg/mL (≈ 0.278 µM) in data set [6]. In addition, the MIC was determined as 0.02 µg/mL (≈ 0.0556 µM) against Pasteurella multocida [7]; 0.2 µg/mL (≈ 0.556 µM) with Salmonella enterica; 0.39 µg/mL (≈ 1.09 µM) in the data set with Staphylococcus aureus; 0.39 µg/mL (≈ 1.09 µM) in data set [8]; 0.39 µg/mL (≈ 1.09 µM) in the data set on Clostridium perfringens. The ED50 in the data set on Escherichia coli [3] worked out at 1.36 mg/kg; with Pasteurella multocida [10] it was 0.71 mg/kg. Besides, the minimum concentration inducing gyrase-mediated DNA cleavage in the data set on Escherichia coli [5] worked out at 3.12 µg/mL.
For orientation: solubility means the dissolved amount per volume that the medium holds. Lower therefore signals a poorly soluble substance. For the compound `O=C(O)c1cn(C2CC2)c2cc(N3C[C@@H]4C[C@H]3CN4)c(F)cc2c1=O`, the concentration in solution in data set [11] (solubility) came to 77 µg/mL (≈ 224 µM). In addition, the MIC in data set [1] is 0.1 µg/mL (≈ 0.291 µM); in the data set on Trueperella pyogenes, 3.13 µg/mL (≈ 9.12 µM); in the data set on Phocaeicola vulgatus, more than 3.13 µg/mL; in [2], more than 1.56 µg/mL; against Escherichia coli [4], 0.1 µg/mL (≈ 0.291 µM); in data set [6], 0.2 µg/mL (≈ 0.582 µM). Besides, the MIC was found to be 0.2 µg/mL (≈ 0.582 µM) against Pasteurella multocida [7]; 0.05 µg/mL (≈ 0.146 µM) against Salmonella enterica; 1.56 µg/mL (≈ 4.54 µM) in the data set with Staphylococcus aureus; 1.56 µg/mL (≈ 4.54 µM) in data set [8]; 0.1 µg/mL (≈ 0.291 µM) against Clostridium perfringens. The values for the ED50 in the data set with Escherichia coli [3] and with Pasteurella multocida [10] were 0.92 mg/kg and 0.2 mg/kg, respectively. The minimum concentration inducing gyrase-mediated DNA cleavage in the data set on Escherichia coli [5] came out at 0.39 µg/mL.
Take `CN1C2CC[C@@H]1CCN(c1cc3c(cc1F)c(=O)c(C(=O)O)cn3C1CC1)C2`: the MIC in data set [1] is 0.2 µg/mL (≈ 0.519 µM); in the data set with Trueperella pyogenes, 3.13 µg/mL (≈ 8.12 µM); against Phocaeicola vulgatus, 3.13 µg/mL (≈ 8.12 µM); in data set [2], more than 1.56 µg/mL; in the data set with Escherichia coli [4], 0.39 µg/mL (≈ 1.01 µM); in data set [6], 0.2 µg/mL (≈ 0.519 µM). Moreover, the MIC against Pasteurella multocida [7] was determined as 0.05 µg/mL (≈ 0.13 µM); with Salmonella enterica, 0.39 µg/mL (≈ 1.01 µM); against Staphylococcus aureus it was 0.39 µg/mL (≈ 1.01 µM); in data set [8] it was 1.56 µg/mL (≈ 4.05 µM); against Clostridium perfringens, 0.2 µg/mL (≈ 0.519 µM). Also, the minimum concentration inducing gyrase-mediated DNA cleavage in the data set on Escherichia coli [5] worked out at 3.12 µg/mL. In addition, the ED50 in the data set on Pasteurella multocida [10] came to 0.43 mg/kg.
`CN1C[C@H]2C[C@@H]1CN2c1cc2c(cc1F)c(=O)c(C(=O)O)cn2C1CC1`: the MIC in data set [1] was determined as 0.05 µg/mL (≈ 0.14 µM); in the data set on Trueperella pyogenes it was 3.13 µg/mL (≈ 8.76 µM); with Phocaeicola vulgatus it was 3.13 µg/mL (≈ 8.76 µM); in data set [2] it was 1.56 µg/mL (≈ 4.37 µM); in the data set with Escherichia coli [4], 0.05 µg/mL (≈ 0.14 µM); in data set [6], 0.05 µg/mL (≈ 0.14 µM). For the same compound, the MIC against Pasteurella multocida [7] was found to be 0.02 µg/mL (≈ 0.056 µM); in the data set on Salmonella enterica, 0.1 µg/mL (≈ 0.28 µM); with Staphylococcus aureus it was 0.39 µg/mL (≈ 1.09 µM); in data set [8] it was 1.56 µg/mL (≈ 4.37 µM); against Clostridium perfringens it was 0.2 µg/mL (≈ 0.56 µM). Moreover, the minimum concentration inducing gyrase-mediated DNA cleavage in the data set on Escherichia coli [5] worked out at 0.19 µg/mL. Moreover, the ED50 with Pasteurella multocida [9] came out at 0.22 mg/kg.
